KCC2 mod: KCC2 (human) Cl- transport modulation. 190,000 compounds, 2.2% hits. B-score of Tl+ flux slope (higher = more flux/activation; lower = inhibition) at 10 µM. KCC2 cells, thallium flux FluoZin-2 fluorescence. Q9H2X9. AID 1456;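 active = thallium flux slope and its plate-corrected score both differing from the plate sample mean at a set confidence after two filtering rounds, in either direction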;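 also: slope of fluorescence scaled to starting intensity during 10 to 20 s after thallium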
14-3-3 Bad PPI: disrupts binding of bovine 14-3-3 zeta to phospho-Bad peptide; P63103; TR-FRET 14-3-3zeta/Dy647-pBad peptide displacement, 1 h; inhibition, % at 21.7 µM; 220,000 compounds, 0.71% hits; AID 781;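 active = inhibition above about 70%, limit read from the data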
Target sequence (P63103 whole entry, looked up): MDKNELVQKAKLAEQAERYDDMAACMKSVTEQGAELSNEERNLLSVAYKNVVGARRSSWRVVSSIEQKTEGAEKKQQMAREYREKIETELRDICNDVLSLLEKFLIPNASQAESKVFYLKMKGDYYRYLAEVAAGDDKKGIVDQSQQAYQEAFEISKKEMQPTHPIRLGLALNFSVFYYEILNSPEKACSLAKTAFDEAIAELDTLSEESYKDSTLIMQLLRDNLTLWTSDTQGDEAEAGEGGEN
WT yeast gro inh: growth inhibition of WT yeast, mitochondrial fusion screen; inhibition, % at 10 µM; mitochondrial fusion phenotypic screen, WT strain; 190,000 compounds, 2.1% hits; in the data active = inhibition above about 58%; tested in S. cerevisiae
ROMK mod: modulates human ROMK potassium channel activity. AID 1918. Tet-inducible ROMK, thallium flux fluorescence; actives lie on both sides. B-score at 10 µM. 130,000 compounds, 2% hits;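 active = signal ratio slope over the read window, or its plate-corrected B-score, at least 3 SD from the plate mean, either direction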;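 also: B-score of the F/F0 ratio slope over 7 to 12 s after thallium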
RBBP9 inhibitor: blocks human serine hydrolase RBBP9 | 220,000 compounds, 0.2% hits | recombinant RBBP9, FP-Rh probe fluorescence polarization | AID 1515 | inhibition, % at 7.94 µM;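 active = inhibition above the campaign mean of all tested compounds plus 3 SD, cut at about 14% in these data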
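Test system – recombinant human RBBP9 · Input – RBBP9 2.5 µM in dispensing solution, pre-mixing · Medium – Tris buffer pH 8.0, NaCl, Pluronic · Schedule – preincubation 30 min plus labeling 45 min at 25 °C · Measured by – fluorescence polarization · Measure – % inhibition · Controls – DMSO and no-protein wells · Replicates – one well per compound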
NCF1 inh: p47phox (human) inhibition | AID 1274 | p47phox/p22phox peptide binding, fluorescence polarization, 2 h | 220,000 compounds, 0.53% hits | inhibition, % at 24.7 µM;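 active = inhibition above about 30%, limit read from the data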
Target sequence (P14598 whole entry, looked up): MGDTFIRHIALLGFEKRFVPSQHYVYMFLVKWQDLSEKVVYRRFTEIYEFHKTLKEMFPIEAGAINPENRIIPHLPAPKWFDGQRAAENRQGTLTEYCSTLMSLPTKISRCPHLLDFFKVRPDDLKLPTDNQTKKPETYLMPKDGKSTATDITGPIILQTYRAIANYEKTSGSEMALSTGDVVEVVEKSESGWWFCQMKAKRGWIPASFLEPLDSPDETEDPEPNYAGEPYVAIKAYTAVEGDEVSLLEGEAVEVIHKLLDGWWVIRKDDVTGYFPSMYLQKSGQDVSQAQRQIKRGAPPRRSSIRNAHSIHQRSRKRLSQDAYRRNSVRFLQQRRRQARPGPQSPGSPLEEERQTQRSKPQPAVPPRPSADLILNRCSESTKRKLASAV
ROMK hit retest: human ROMK channel modulation, retest confirmation. shares compounds with ROMK mod. normalized thallium flux (F/F0 slope) at 10 µM. AID 1917. ROMK thallium flux, fluorescence ratio; hits give low values. 3,000 compounds, 54% hits;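 active = Flux at 10 µM at least 3 SD below or above vehicle control mean in one or both replicates; inconclusive = no clear call, values can overlap the other calls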
Of the large screens only hits and unclear results are named; the others gave an inactive call (follow-up assays come after a bar, where shown). Hits are enriched below; roughly 5.8% of the tested compounds scored in any of these assays.

CC(C)C1C(c2ccccc2)N(C)C(c2ccccc2)CC1(O)c1ccccc1 (stereo not drawn)	none (no result: KCC2 mod)
CC(=O)N(Cc1ccccc1C)c1cccc(C)c1C	none
Oc1[nH]c2ccccc2c1N=Nc1ccccc1	none (no result: WT yeast gro inh, ROMK mod) | ROMK hit retest 0.068
COc1ccc(-c2nc(CC(=O)O)cs2)cc1	none
Cc1ccc(S(=O)(=O)N2CCCCC2)cc1NC(=O)COC(=O)Cc1cccc(C(F)(F)F)c1	ROMK mod -4 | ROMK hit retest 0.0633
Cc1cc(=O)[nH]c(N/N=C/C(C)c2ccccc2)n1 (stereo not drawn)	none (no result: WT yeast gro inh, ROMK mod)
FC(F)(F)c1nnc2ccc(NCc3ccccc3)nn12	none
COc1ccccc1C1=NOC(COc2ccc3c(C)cc(=O)oc3c2)C1 (stereo not drawn)	ROMK mod 3.3 (no result: WT yeast gro inh) | ROMK hit retest inactive
COc1cc(/C=C2/C(=O)ON=C2c2ccccc2)ccc1O	ROMK mod -6.8 | ROMK hit retest 0.044
COc1ccc(-c2nc(-c3ccc(NC(=O)c4ccncc4)cc3)no2)cc1OC	none (no result: ROMK mod) | ROMK hit retest inactive
Cc1ccc(-n2[nH]c(C)c(/C=N/c3ccccn3)c2=O)cc1	none (no result: KCC2 mod, ROMK mod)
COc1ccc(Br)cc1CN1CCN(C(=O)c2ccc(OC)c(OC)c2)CC1	none
CNC(=O)CCCc1nc(-c2ccccc2Cl)no1	ROMK mod 3.1 (no result: KCC2 mod) | ROMK hit retest inactive
COC(=O)/C=C1\C(=O)N(c2nc3ccccc3s2)C(=S)N1c1ccc(F)cc1	ROMK mod -2.8 (no result: KCC2 mod) | ROMK hit retest 0.064
COc1ccc(CNCC(O)COc2ccc(C)cc2[N+](=O)[O-])cc1 (stereo not drawn)	ROMK mod -2.6 (no result: WT yeast gro inh) | ROMK hit retest 0.063
O=C(O)CCCN1C(=O)C(=O)/C(=C(/O)c2ccccc2)C1/C=C/c1ccccc1 (stereo not drawn)	none
CCc1nc2sc3ccccc3c(=O)c2c(=O)n1Cc1ccco1	none (no result: ROMK mod)
CCCCn1c(Oc2ccc(C(=O)OC)cc2)nc2c1c(=O)n(C)c(=O)n2C	ROMK mod -3.7 | ROMK hit retest 0.06
CCOC(=O)CC1CCCCN1Cc1nc(-c2ccc(F)c(OC)c2)oc1C (stereo not drawn)	ROMK mod -3 | ROMK hit retest 0.06
CCn1c(=O)c([N+](=O)[O-])c(N2CCN(Cc3ccc4c(c3)OCO4)CC2)c2ccccc21	none (no result: WT yeast gro inh, ROMK mod) | ROMK hit retest 0.064
COCCNC(=O)C(OC(=O)CC1Sc2ccccc2NC1=O)c1ccccc1 (stereo not drawn)	none
O=C(Nc1ccc(O)c2c(=O)cc(-c3ccccc3Cl)oc12)c1cccs1	none (no result: WT yeast gro inh, ROMK mod, RBBP9 inhibitor)
O=C(Nc1ccccc1)c1ccccc1OCC(O)CN1C(=O)c2ccccc2S1(=O)=O (stereo not drawn)	none (no result: ROMK mod) | ROMK hit retest 0.061
COc1ccc(/C=N/NC(=O)c2cccc(OC(F)(F)C(F)F)c2)cc1O	ROMK mod 1.8 | ROMK hit retest inactive
CCOc1cccc(N(C(=O)Cc2cccs2)C(C(=O)NC2CCCCC2)c2cccn2C)c1 (stereo not drawn)	ROMK mod -4.4 | ROMK hit retest 0.062
CS(=O)(=O)N1CCCC(C(=O)Nc2ccc3c(c2)OCCO3)C1 (stereo not drawn)	none (no result: ROMK mod)
COc1ccc(-c2noc(CSc3nnc(-c4ccncc4)n3-c3ccc(F)cc3)n2)cc1OC	none (no result: ROMK mod) | ROMK hit retest inactive
CN1CCN(/N=C/c2ccc(-c3ccc([N+](=O)[O-])cc3Cl)o2)CC1	ROMK mod -3.8 | ROMK hit retest 0.045
Cc1ccc2cc3c(N)c(C(=O)N4CC(=O)Nc5ccccc54)sc3nc2c1	none (no result: ROMK mod) | ROMK hit retest 0.046
CC1CCC(C(C)C)C(OC(=O)CSc2nnc(N)s2)C1 (stereo not drawn)	none (no result: ROMK mod)
CCCCC(c1nnnn1C1CCCC1)N1CCN(C2CCCCC2)CC1 (stereo not drawn)	ROMK mod -4.1 | ROMK hit retest 0.063
COc1ccc(-c2cc(C(=O)Nc3cc(S(=O)(=O)N4CCOCC4)ccc3N3CCOCC3)c3ccccc3n2)cc1	ROMK mod 1.8 | ROMK hit retest 0.065
CCOC(=O)c1c(/N=C/c2ccc(C)cc2O)sc2c1CCC2	ROMK mod -2.44 | ROMK hit retest 0.0389
CCCc1ccc(-c2cc(C(=O)Nc3ccc([N+](=O)[O-])cn3)c3ccccc3n2)cc1	none (no result: ROMK mod)
Clc1cncc(Cl)c1N/N=C/c1ccncc1	ROMK mod 4.1 | ROMK hit retest 0.12
S=C(NCCc1ccccc1)NC1CC2CCC(C1)N2Cc1ccccc1 (stereo not drawn)	ROMK mod -2.33 | ROMK hit retest 0.0571
COc1cc(C=C2C(=O)c3ccccc3C2=O)ccc1O	none (no result: KCC2 mod, WT yeast gro inh, ROMK mod)
Cc1nc(=S)c2ccccc2[nH]1	none (no result: KCC2 mod)
CC(C)(C)CC(=O)Nc1nnc(C(F)(F)F)s1	none
[O-][n+]1cccc2ncc3cscc3c21	none
Cc1ccc(-c2cc3cccc[n+]3cc2-c2ccc(C)cc2)cc1	none (no result: ROMK mod)
CS(=O)(=O)N1CCC(C(=O)N2CCN(C(c3ccccc3)c3ccccc3)CC2)CC1	none (no result: ROMK mod)
CS(=O)(=O)N1CCN(c2ccccc2NC(=O)c2ccco2)CC1	none (no result: ROMK mod)
CCc1ccccc1NC1=NCC(=O)N1C1CCCCC1	none (no result: ROMK mod)
COc1ccc(N/C=C2\C(=O)CCc3c2oc2cc(Cl)c(O)c(Cl)c32)cc1	none (no result: WT yeast gro inh, ROMK mod) | ROMK hit retest 0.064
O=C(Nc1ccc2ccccc2c1)N1CCN(c2ncccc2C(F)(F)F)CC1	ROMK mod -3.9 | ROMK hit retest 0.062
Cc1ccc(Nc2nnns2)cc1C	ROMK mod -3 | ROMK hit retest inconclusive
CN1C(=O)C2(OCC(COc3ccc(Cl)cc3)O2)c2ccccc21 (stereo not drawn)	none (no result: ROMK mod) | ROMK hit retest inactive
N#Cc1c(NCc2ccccc2)ccnc1NCc1cccnc1	none (no result: ROMK mod) | ROMK hit retest inactive
COc1ccc(N/N=C(\C#N)C(=N)SCc2ccccc2)cc1	none (no result: ROMK mod) | ROMK hit retest 0.053
C/C(N)=C(/C#N)C(=O)COC(=O)Cc1coc2cc(C)ccc12	none (no result: KCC2 mod)
O=C1c2ccccc2NC(c2ccc(-c3cccc([N+](=O)[O-])c3)o2)N1O (stereo not drawn)	ROMK mod -3.6 | ROMK hit retest 0.061
Cc1c(Nc2cc(Cl)c3nonc3c2[N+](=O)[O-])c(=O)n(-c2ccccc2)n1C	ROMK mod -4.4 | ROMK hit retest 0.04
CC(=O)N1CCc2ccc(S(=O)(=O)N3CCc4ccccc43)cc21	none
CCCCN(C(=O)c1ccc2c(c1)OCO2)c1ccccc1	none
CC(N=C1NS(=O)(=O)c2ccccc21)C(=O)N1CCc2ccccc2C1 (stereo not drawn)	none
COc1cc(C)ccc1S(=O)(=O)n1nc(C)cc1C	none
Cn1c(=O)c2c(nc(Oc3ccc4c(c3)OCO4)n2Cc2ccc(Cl)cc2)n(C)c1=O	none
NC(=O)C1CCN(Cc2nc3cc(C(F)(F)F)ccc3c(=O)[nH]2)CC1	none (no result: WT yeast gro inh, ROMK mod)
O=S(=O)(NC1CCN(Cc2ccccc2)CC1)c1ccc2ccccc2c1	ROMK mod -3.47 | ROMK hit retest 0.0644
O=C(CS(=O)(=O)Cc1ccccc1)Nc1nc2c(s1)CCCC2	none (no result: ROMK mod)
